In ChEMBL document CHEMBL2069262, “Stimulation of Glucose-Dependent Insulin Secretion by a Potent, Selective sst3 Antagonist” (ACS Med Chem Lett, 2012):
Calls of active or inactive are those of the source. The rule behind the calls is not given here. Positions of bridges follow the written chain, without caps; N, C: chain ends. Non-standard residues stand in square brackets, D forms with d. Residues, ends and D or L forms follow the SMILES beside them. *: point of attachment. Threoninol(2S,3R) = C[C@@H](O)[C@H](CO)N*

Assays:
[1] = Inhibition of glucose-stimulated insulin secretion in C57BL/6J mouse pancreatic islets at 50 nM after 1 hr by ELISA; type: functional, Pancreatic islet; design: scale not given: the % may be the effect or the level left
Outline: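 Islets isolated from normal C57BL/6J mice were incubated at basal (2 mM) and stimulatory (16 mM) glucose, and insulin secretion was measured. DMSO served as the negative control and GLP-1 at 10 nM as the positive control. n = 4.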

[2] = biological target: Voltage-gated inwardly rectifying potassium channel KCNH2 (Homo sapiens, UniProt Q12809); test: Displacement of [35S]MK499 from human Erg expressed in HEK293 cells after 60 mins by scintillation counting; type: cell-based
[3] = biological target: T1, Somatostatin receptor type 3 (Homo sapiens, UniProt P32745); type: functional, cell-based, CHO
[4] = biological target: T1, Somatostatin receptor type 3; test: Displacement of [125I]SS-14 from human SST3 receptor expressed in CHO cells after 60 mins by scintillation counting; type: cell-based
[5] = Cmax in C57BL/6N mouse at 2 mg/kg, po; type: ADME, organism-based; design: dose 2 mg/kg, route oral; details: in vivo
[6] = biological target: Voltage-gated L-type calcium channel (Homo sapiens, UniProt Q13936+Q13698+Q01668+O60840); test: Binding affinity to L-type calcium channel
[7] = Half life in C57BL/6N mouse at 1 mg/kg, iv and 2 mg/kg, po; type: ADME, organism-based; details: in vivo
[8] = Volume of distribution at steady state in C57BL/6N mouse at 1 mg/kg, iv and 2 mg/kg, po; type: ADME, organism-based; details: in vivo, read-out: Vdss
[9] = Oral bioavailability in C57BL/6N mouse at 2 mg/kg; type: ADME, organism-based; details: in vivo
[10] = tested on: Mus musculus; test: Dose normalized AUC in C57BL/6N mouse at 2 mg/kg, po; type: ADME, organism-based; design: dose 2 mg/kg, route oral; details: in vivo
[11] = Clearance in C57BL/6N mouse at 1 mg/kg, iv and 2 mg/kg, po; type: ADME, organism-based; details: in vivo
[12] = Activation of glucose-stimulated insulin secretion in C57BL/6J mouse pancreatic islets at 10 nM after 1 hr by ELISA in presence of 16 mM glucose relative to DMSO; type: functional; details: Pancreatic islet
Outline: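 Pancreatic islets were isolated from normal C57BL/6J mice. Insulin secretion was measured at 2 and 16 mM glucose. Treatments were test agent at 10 μM, octreotide at 50 nM, the two combined, DMSO as negative control and GLP-1 at 10 nM as positive control. n = 4.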

T1 sequence (P32745 whole entry): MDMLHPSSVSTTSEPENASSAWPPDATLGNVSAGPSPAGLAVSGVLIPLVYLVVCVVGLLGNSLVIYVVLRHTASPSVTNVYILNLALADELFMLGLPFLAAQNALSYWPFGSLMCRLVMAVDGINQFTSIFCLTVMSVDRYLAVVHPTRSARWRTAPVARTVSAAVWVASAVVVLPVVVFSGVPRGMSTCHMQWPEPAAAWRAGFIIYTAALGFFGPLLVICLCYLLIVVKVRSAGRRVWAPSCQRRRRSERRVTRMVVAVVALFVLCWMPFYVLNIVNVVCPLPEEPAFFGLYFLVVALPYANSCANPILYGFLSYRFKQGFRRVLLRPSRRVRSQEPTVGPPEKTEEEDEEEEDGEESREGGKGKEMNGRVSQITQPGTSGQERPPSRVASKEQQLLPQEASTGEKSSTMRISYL
Sequence of Voltage-gated inwardly rectifying potassium channel KCNH2 (Q12809 whole entry): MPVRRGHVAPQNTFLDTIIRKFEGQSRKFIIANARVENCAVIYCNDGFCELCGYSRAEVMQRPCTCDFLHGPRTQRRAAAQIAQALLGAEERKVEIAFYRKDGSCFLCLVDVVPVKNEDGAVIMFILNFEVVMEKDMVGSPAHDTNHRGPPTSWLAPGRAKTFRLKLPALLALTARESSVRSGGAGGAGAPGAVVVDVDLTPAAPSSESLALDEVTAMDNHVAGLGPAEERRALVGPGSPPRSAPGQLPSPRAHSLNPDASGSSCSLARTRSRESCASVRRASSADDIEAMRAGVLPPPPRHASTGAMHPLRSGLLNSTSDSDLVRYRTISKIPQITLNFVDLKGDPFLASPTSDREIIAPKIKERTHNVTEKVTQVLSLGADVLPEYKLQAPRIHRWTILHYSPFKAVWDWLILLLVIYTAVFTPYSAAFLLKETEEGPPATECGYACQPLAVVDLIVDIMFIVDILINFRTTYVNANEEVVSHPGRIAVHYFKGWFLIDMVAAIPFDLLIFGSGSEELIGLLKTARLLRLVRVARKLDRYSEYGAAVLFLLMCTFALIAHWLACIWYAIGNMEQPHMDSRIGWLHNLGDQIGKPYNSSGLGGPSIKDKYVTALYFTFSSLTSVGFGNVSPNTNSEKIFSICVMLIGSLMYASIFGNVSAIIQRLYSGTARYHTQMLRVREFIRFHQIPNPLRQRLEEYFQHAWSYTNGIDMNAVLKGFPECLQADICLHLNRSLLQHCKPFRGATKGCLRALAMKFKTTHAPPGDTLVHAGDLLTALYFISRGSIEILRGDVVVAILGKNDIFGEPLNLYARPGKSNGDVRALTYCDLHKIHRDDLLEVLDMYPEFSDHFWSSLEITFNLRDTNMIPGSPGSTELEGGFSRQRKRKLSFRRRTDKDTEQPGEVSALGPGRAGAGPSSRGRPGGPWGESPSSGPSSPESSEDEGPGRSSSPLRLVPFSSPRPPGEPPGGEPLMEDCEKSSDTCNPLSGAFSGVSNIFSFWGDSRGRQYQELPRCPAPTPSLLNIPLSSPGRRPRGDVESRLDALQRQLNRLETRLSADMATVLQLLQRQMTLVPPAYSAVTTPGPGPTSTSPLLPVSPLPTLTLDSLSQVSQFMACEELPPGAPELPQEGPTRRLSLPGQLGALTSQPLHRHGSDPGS

C[C@@H](O)[C@H](CO)NC(=O)[C@@H]1CSSC[C@H](NC(=O)[C@H](N)Cc2ccccc2)C(=O)N[C@@H](Cc2ccccc2)C(=O)N[C@H](Cc2c[nH]c3ccccc23)C(=O)N[C@@H](CCCCN)C(=O)N[C@@H]([C@@H](C)O)C(=O)N1 (H-[dF]CF[dW]KTC-{Threoninol(2S,3R)}; disulfide 2-7)
Activity [1]: 39%

CC(=O)N1CCC(C2N[C@@H](c3nc(-c4ccccc4)c[nH]3)Cc3c2[nH]c2ccccc32)CC1 (stereo not given in full)
IC50 [2]: 9800 nM | IC50 [3]: 46 nM | IC50 [4]: 16 nM

c1ccc(-c2c[nH]c([C@H]3Cc4c([nH]c5ccccc45)C(C4CCNCC4)N3)n2)cc1 (stereo not given in full)
IC50 [3]: 220 nM | IC50 [4]: 63 nM

c1ccc(-c2c[nH]c([C@H]3Cc4c([nH]c5ccccc45)C(C4CCCCC4)N3)n2)cc1 (stereo not given in full)
Cmax [5]: 60 nM | IC50 [6]: 308 nM | half-life [7]: 8.4 min | Vd [8]: 8.1 L/kg | bioavailability [9]: 15% | AUC/dose [10]: 0.07 µM·h/mg | clearance [11]: 95 mL/min/kg

CC[C@H](C)[C@H](NC(=O)[C@H](Cc1ccccc1)NC(=O)[C@H](CCC(=O)O)NC(=O)[C@H](CCCCN)NC(=O)[C@H](C)NC(=O)[C@H](C)NC(=O)[C@H](CCC(N)=O)NC(=O)CNC(=O)[C@H](CCC(=O)O)NC(=O)[C@H](CC(C)C)NC(=O)[C@H](Cc1ccc(O)cc1)NC(=O)[C@H](CO)NC(=O)[C@H](CO)NC(=O)[C@@H](NC(=O)[C@H](CC(=O)O)NC(=O)[C@H](CO)NC(=O)[C@@H](NC(=O)[C@H](Cc1ccccc1)NC(=O)[C@@H](NC(=O)CNC(=O)[C@H](CCC(=O)O)NC(=O)[C@H](C)N[C@@H](Cc1cnc[nH]1)C(=O)O)[C@@H](C)O)[C@H](C)O)C(C)C)C(=O)N[C@@H](C)C(=O)N[C@@H](Cc1c[nH]c2ccccc12)C(=O)N[C@@H](CC(C)C)C(=O)N[C@H](C(=O)N[C@@H](CCCCN)C(=O)NCC(=O)N[C@@H](CCCNC(=N)N)C(N)=O)C(C)C
Activity [12]: Active

CNC(=O)N1CCC(C2N[C@@H](c3nc(-c4ccccc4)c[nH]3)Cc3c2[nH]c2ccccc32)CC1 (stereo not given in full)
IC50 [2]: 240 nM | IC50 [3]: 180 nM | IC50 [4]: 35 nM

c1ccc(-c2c[nH]c([C@H]3Cc4c([nH]c5ccccc45)[C@H](C4CCOCC4)N3)n2)cc1
IC50 [3]: 1200 nM | IC50 [4]: 390 nM

CS(=O)(=O)N1CCC(C2N[C@@H](c3nc(-c4ccccc4)c[nH]3)Cc3c2[nH]c2ccccc32)CC1 (stereo not given in full)
IC50 [4]: 44 nM
